The species entered for experiment [1] is Mus musculus. The experiment can be described thus: Immunostimulatory activity in BALB/c mouse splenocytes assessed as induction of IFN-gamma production at 10 uM after 24 hrs by ELISA relative to GD2. The class given is functional, Splenocyte. Summed up: (§1)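 Mouse splenocytes were seeded at 1 × 10^6/mL and incubated 24 h with serial dilutions of free ligand or conjugates. Antigen and conjugate concentrations were scaled for conjugation ratio: one-sixth for BSA, one-fifth for OVA and MSA, equal for MG7, one-quarter for thymosin. Supernatant IFN-γ and IL-12 were measured by ELISA and expressed as conjugated/free ligand ratios. Data are triplicates from one of three experiments.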
In general terms: In an ELISA, binding on a coated surface is turned into a signal by an enzyme label.

The species entered for experiment [2] is Mus musculus. The experiment can be described thus: Immunostimulatory activity in BALB/c mouse splenocytes assessed as induction of IL-12 production at 10 uM after 24 hrs by ELISA relative to GD2. The class given is functional, Splenocyte. The gist of the method: as §1
Experiment [3] has as its system Mus musculus. Kind of experiment: Immunostimulatory activity in C57BL/6 mouse assessed as increase in IFN-gamma level in serum at 0.18 umol, iv at 2 hrs by luminex bead microassay relative to control. The class given is functional, organism-based. Summed up: (§2)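 C57BL/6 mice (n = 5 per group) received 0.18 μmol intravenously. Serum was collected at set times after injection, and IFN-γ and IL-12 were measured by Luminex assay against saline-treated controls. Data are mean ± SEM of two independent experiments.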

Experiment [4] deals with Mus musculus. The experiment can be described thus: Immunostimulatory activity in C57BL/6 mouse assessed as increase in IFN-gamma level in serum at 0.18 umol, iv after 2 to 48 hrs by luminex bead microassay relative to control. The class given is functional, organism-based. The gist of the method: as §2
For experiment [5], the target named is T1, Toll-like receptor 7 (Mus musculus) (UniProt P58681).
T1 sequence (whole entry): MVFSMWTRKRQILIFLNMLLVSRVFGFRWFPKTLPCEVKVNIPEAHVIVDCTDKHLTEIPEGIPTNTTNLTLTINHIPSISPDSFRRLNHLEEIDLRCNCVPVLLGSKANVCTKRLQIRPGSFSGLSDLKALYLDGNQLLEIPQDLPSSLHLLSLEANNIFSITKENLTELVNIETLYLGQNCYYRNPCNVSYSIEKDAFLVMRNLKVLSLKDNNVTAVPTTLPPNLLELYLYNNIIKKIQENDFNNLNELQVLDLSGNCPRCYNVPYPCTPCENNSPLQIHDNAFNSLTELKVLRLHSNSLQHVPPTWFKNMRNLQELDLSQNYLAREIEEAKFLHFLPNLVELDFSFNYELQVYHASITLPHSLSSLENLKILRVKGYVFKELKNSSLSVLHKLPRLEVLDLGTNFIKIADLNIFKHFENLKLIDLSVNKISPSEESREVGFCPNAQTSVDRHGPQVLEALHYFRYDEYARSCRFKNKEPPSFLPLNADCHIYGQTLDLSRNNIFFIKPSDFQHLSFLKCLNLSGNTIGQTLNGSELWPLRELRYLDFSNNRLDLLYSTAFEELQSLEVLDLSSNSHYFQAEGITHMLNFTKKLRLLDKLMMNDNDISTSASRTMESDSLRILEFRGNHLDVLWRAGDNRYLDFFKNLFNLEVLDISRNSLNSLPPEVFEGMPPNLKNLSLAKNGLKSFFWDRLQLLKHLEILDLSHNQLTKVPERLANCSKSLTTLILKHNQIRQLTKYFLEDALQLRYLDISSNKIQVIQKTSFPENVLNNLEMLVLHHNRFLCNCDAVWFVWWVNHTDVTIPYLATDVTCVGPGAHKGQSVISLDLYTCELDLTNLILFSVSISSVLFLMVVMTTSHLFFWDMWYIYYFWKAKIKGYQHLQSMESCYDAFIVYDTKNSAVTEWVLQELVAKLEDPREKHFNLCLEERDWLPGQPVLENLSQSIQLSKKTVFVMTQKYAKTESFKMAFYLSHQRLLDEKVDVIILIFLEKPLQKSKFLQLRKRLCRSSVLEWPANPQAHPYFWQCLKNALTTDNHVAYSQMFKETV
The experiment can be described thus: Agonist activity at TLR7 in mouse BMDM assessed as increase in IL-12 production at 2 uM after 24 hrs by ELISA in presence of BSA. Summed up: (§3)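 BMDM from wild-type or TLR7−/− mice were seeded at 1 × 10^6/mL. They were incubated 24 h with 2 μM antigen conjugates, with the free ligand at 10 μM. IL-12 in culture supernatants was measured by ELISA. Data are mean ± SEM of triplicates from one of three independent experiments. Only material with endotoxin <5 EU/mg was used.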

The target of experiment [6] is T1, Toll-like receptor 7 (Mus musculus). The experiment can be described thus: Agonist activity at TLR7 in mouse BMDM assessed as increase in IL-12 production at 2 uM after 24 hrs by ELISA in presence of OVA. Summed up:
as §3

Experiment [7] shares this target. The experiment can be described thus: Agonist activity at TLR7 in mouse BMDM assessed as increase in IL-12 production at 2 uM after 24 hrs by ELISA in presence of MSA. Summed up:
as §3

Experiment [8] has the same target. Kind of experiment: Agonist activity at TLR7 in mouse BMDM assessed as increase in IL-12 production at 2 uM after 24 hrs by ELISA in presence of MG7. The gist of the method:
as §3

The target is the same in experiment [9]. The experiment can be described thus: Agonist activity at TLR7 in mouse BMDM assessed as increase in IL-12 production at 2 uM after 24 hrs by ELISA in presence of thymosin. Summed up: as §3
Experiment [10] is filed under the species Mus musculus. The experiment can be described thus: Immunostimulatory activity in BALB/c mouse splenocytes assessed as induction of IFN-gamma production at 10 uM after 24 hrs by ELISA in presence of BSA relative to GD2. The class given is functional, Splenocyte. The gist of the method:
as §1

The species named for experiment [11] is Mus musculus. Kind of experiment: Immunostimulatory activity in BALB/c mouse splenocytes assessed as induction of IFN-gamma production at 10 uM after 24 hrs by ELISA in presence of OVA relative to GD2. It is filed as functional, Splenocyte. The gist of the method:
as §1

The species entered for experiment [12] is Mus musculus. The experiment can be described thus: Immunostimulatory activity in BALB/c mouse splenocytes assessed as induction of IFN-gamma production at 10 uM after 24 hrs by ELISA in presence of MSA relative to GD2. It is filed as functional, Splenocyte. The gist of the method: as §1
The species entered for experiment [13] is Mus musculus. Kind of experiment: Immunostimulatory activity in BALB/c mouse splenocytes assessed as induction of IFN-gamma production at 10 uM after 24 hrs by ELISA in presence of MG7 relative to GD2. It is filed as functional, Splenocyte. Summed up: as §1
Experiment [14] is filed under the species Mus musculus. The experiment can be described thus: Immunostimulatory activity in BALB/c mouse splenocytes assessed as induction of IFN-gamma production at 10 uM after 24 hrs by ELISA in presence of thymosin relative to GD2. The class given is functional, Splenocyte. Summed up:
as §1

The species named for experiment [15] is Mus musculus. The experiment can be described thus: Immunostimulatory activity in BALB/c mouse splenocytes assessed as induction of IL-12 production at 10 uM after 24 hrs by ELISA in presence of BSA relative to GD2. The class given is functional, Splenocyte. The gist of the method:
as §1

The species named for experiment [16] is Mus musculus. Kind of experiment: Immunostimulatory activity in BALB/c mouse splenocytes assessed as induction of IL-12 production at 10 uM after 24 hrs by ELISA in presence of OVA relative to GD2. It is filed as functional, Splenocyte. Summed up:
as §1

For experiment [17], the species on record is Mus musculus. The experiment can be described thus: Immunostimulatory activity in BALB/c mouse splenocytes assessed as induction of IL-12 production at 10 uM after 24 hrs by ELISA in presence of MSA relative to GD2. The class given is functional, Splenocyte. The gist of the method:
as §1

The species named for experiment [18] is Mus musculus. Kind of experiment: Immunostimulatory activity in BALB/c mouse splenocytes assessed as induction of IL-12 production at 10 uM after 24 hrs by ELISA in presence of MG7 relative to GD2. It is filed as functional, Splenocyte. Summed up:
as §1

For experiment [19], the species on record is Mus musculus. The experiment can be described thus: Immunostimulatory activity in BALB/c mouse splenocytes assessed as induction of IL-12 production at 10 uM after 24 hrs by ELISA in presence of thymosin relative to GD2. It is filed as functional, Splenocyte. The gist of the method:
as §1

Experiment [20] relates to Mus musculus. The experiment can be described thus: Immunostimulatory activity in C57BL/6 mouse assessed as increase in IFN-gamma level in serum at 0.18 umol, iv after 2 to 6 hrs by luminex bead microassay in presence of BSA relative to control. The class given is functional, organism-based. The gist of the method: as §2
Experiment [21] relates to Mus musculus. Kind of experiment: Immunostimulatory activity in C57BL/6 mouse assessed as increase in IFN-gamma level in serum at 0.18 umol, iv after 2 to 6 hrs by luminex bead microassay in presence of OVA relative to control. The class given is functional, organism-based. Summed up: as §2
The subject of experiment [22] is Mus musculus. Kind of experiment: Immunostimulatory activity in C57BL/6 mouse assessed as increase in IFN-gamma level in serum at 0.18 umol, iv after 2 to 6 hrs by luminex bead microassay in presence of MSA relative to control. The class given is functional, organism-based. Summed up:
as §2

For experiment [23], the system named is Mus musculus. Kind of experiment: Immunostimulatory activity in C57BL/6 mouse assessed as increase in IFN-gamma level in serum at 0.18 umol, iv after 2 to 6 hrs by luminex bead microassay in presence of MG7 relative to control. The class given is functional, organism-based. Summed up:
as §2

The subject of experiment [24] is Mus musculus. Kind of experiment: Immunostimulatory activity in C57BL/6 mouse assessed as increase in IFN-gamma level in serum at 0.18 umol, iv after 2 to 6 hrs by luminex bead microassay in presence of thymosin relative to control. It is filed as functional, organism-based. The gist of the method:
as §2

Experiment [25] concerns Mus musculus. The experiment can be described thus: Immunostimulatory activity in C57BL/6 mouse assessed as increase in IgG1 level in serum at 0.83 nmol, sc administered every 7 days measured up to 30 days by ELISA in presence of BSA. It is filed as functional, organism-based. The gist of the method: (§4)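 Mice were immunized with antigen, free ligand or conjugate, and serum was collected every 7 days from day 0 to day 30. BSA- or OVA-specific IgG1 and IgG2a were measured by ELISA. Data are mean ± SEM of triplicate from one of three independent experiments.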

Experiment [26] relates to Mus musculus. The experiment can be described thus: Immunostimulatory activity in C57BL/6 mouse assessed as increase in IgG1 level in serum at 1 nmol, sc administered every 7 days measured up to 30 days by ELISA in presence of OVA. The class given is functional, organism-based. The gist of the method:
as §4

In experiment [27] the test system is Mus musculus. Kind of experiment: Immunostimulatory activity in C57BL/6 mouse assessed as increase in IgG2a level in serum at 0.83 nmol, sc administered every 7 days measured up to 30 days by ELISA in presence of BSA. The class given is functional, organism-based. Summed up:
as §4

The subject of experiment [28] is Mus musculus. The experiment can be described thus: Immunostimulatory activity in C57BL/6 mouse assessed as increase in IgG2a level in serum at 1 nmol, sc administered every 7 days measured up to 30 days by ELISA in presence of OVA. It is filed as functional, organism-based. Summed up:
as §4

The subject of experiment [29] is Mus musculus. The experiment can be described thus: Immunostimulatory activity in C57BL/6 mouse assessed as increase in IgG1 level in serum at 5 nmol, sc administered every 7 days measured up to 30 days by ELISA. The class given is functional, organism-based. The gist of the method: as §4
For experiment [30], the system named is Mus musculus. Kind of experiment: Immunostimulatory activity in C57BL/6 mouse assessed as increase in IgG2a level in serum at 5 nmol, sc administered every 7 days measured up to 30 days by ELISA. It is filed as functional, organism-based. The gist of the method: as §4

Active and inactive are the calls of the source. The calls are words filed in the database; no cut-off is given here.

Take `COCCOc1nc(N)c2nc(O)n(Cc3ccc(C=O)cc3)c2n1`: the “fold change (FC)” value in the experiment listed under Mus musculus [1] was 524; in the experiment filed under Mus musculus [2] it was 61. Moreover, in the experiment with Mus musculus [3], the outcome was Active. Moreover, the result with Mus musculus [4] was inactive.

As to `COCCOc1nc(N)c2nc(O)n(CCCC(=O)O)c2n1`, the result (in [5]; in experiment [6]; in [7]; in experiment [8]; in [9]; with Mus musculus [20]) was Active. For the same compound, the result with Mus musculus [21], with Mus musculus [22], in the experiment on Mus musculus [23], with Mus musculus [24], in the experiment on Mus musculus [25] and in the experiment with Mus musculus [26] was Active. Moreover, the result in the experiment on Mus musculus [27] and with Mus musculus [28] was Active. For the same compound, the “fold change (FC)” value in the experiment listed under Mus musculus [10] is 488; in the experiment filed under Mus musculus [11], 73; in the experiment filed under Mus musculus [12] it was 575; in the experiment filed under Mus musculus [13] it was 550; in the experiment listed under Mus musculus [14] it was 1511; in the experiment listed under Mus musculus [15], 16. In addition, the “fold change (FC)” value came out at 175 in the experiment listed under Mus musculus [16], 42 in the experiment filed under Mus musculus [17], 52 in the experiment listed under Mus musculus [18] and 409 in the experiment listed under Mus musculus [19]. Further, the result in the experiment on Mus musculus [4], in the experiment on Mus musculus [29] and with Mus musculus [30] was inactive.

The record behind these values is ChEMBL document CHEMBL3576817, “Synthesis and Evaluation of Conjugates of Novel TLR7 Inert Ligands as Self-Adjuvanting Immunopotentiators” (2015).
